Measurements taken from ChEMBL document CHEMBL4396873, “Discovery of Potent, Selective, and Short-Acting Peptidic V2 Receptor Agonists” (J Med Chem, 2019).
pEC50: −log10 of the molar value. The source made the active and inactive calls. The rule behind the calls is not given here. Numbered stars: 1 amine (or outer) side, 2 acyl side, 3 side chain; on linkers, the order of the positions; unused ones are H or OH. Bridge positions count the residues as written; N and C are the ends. Square brackets hold non-standard residues; d marks the D form. Peptide text beside a SMILES is read from it. * marks the point of attachment. Phe(4-Cl) = N[C@@H](Cc1ccc(Cl)cc1)C(=O)O; Phe(4-Me) = Cc1ccc(C[C@H](N)C(=O)O)cc1; 2Thi = N[C@@H](Cc1cccs1)C(=O)O; X4 = N=C(N)NCCC[C@@H](CO)N*; X2 = N=C(N)NCCC[C@H](CO)N*; hCys = N[C@@H](CCS)C(=O)O; X1 = O=C(CCC[*:2])[*:1]; X3 = O=C(CC[*:2])[*:1]; NEt2 = CCN(CC)*

Columns and labels:
[1] = Clearance in Sprague-Dawley rat at 0.1 mg/kg, iv administered as cassette dose by LC-MS/MS analysis; type: ADME, organism-based; conditions: in vivo
Vasopressin V2 receptor [2] = target: Vasopressin V2 receptor (Homo sapiens, UniProt P30518); assay: Agonist activity at recombinant human V2 receptor expressed in HEK293 cells measured after 5 hrs by cAMP response element driven luciferase reporter gene assay; type: functional, cell-based
Chain of Vasopressin V2 receptor (Homo sapiens, UniProt P30518) (P30518 whole entry): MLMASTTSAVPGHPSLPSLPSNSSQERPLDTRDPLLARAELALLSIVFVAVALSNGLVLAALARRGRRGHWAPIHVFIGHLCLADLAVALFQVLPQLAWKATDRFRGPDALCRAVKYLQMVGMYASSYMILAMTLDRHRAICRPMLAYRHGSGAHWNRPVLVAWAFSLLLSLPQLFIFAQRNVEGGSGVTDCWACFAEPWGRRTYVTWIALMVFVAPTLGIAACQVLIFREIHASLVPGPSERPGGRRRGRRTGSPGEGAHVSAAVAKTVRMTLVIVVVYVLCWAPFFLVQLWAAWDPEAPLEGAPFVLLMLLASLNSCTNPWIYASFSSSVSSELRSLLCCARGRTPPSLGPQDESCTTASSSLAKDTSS

Oxytocin receptor = target: T1, Oxytocin receptor (Homo sapiens, UniProt P30559); assay: Agonist activity at human OTR stably expressed in CHOK1 cells by NFAT-luciferase reporter gene assay; type: cell-based
T1 sequence (P30559 whole entry): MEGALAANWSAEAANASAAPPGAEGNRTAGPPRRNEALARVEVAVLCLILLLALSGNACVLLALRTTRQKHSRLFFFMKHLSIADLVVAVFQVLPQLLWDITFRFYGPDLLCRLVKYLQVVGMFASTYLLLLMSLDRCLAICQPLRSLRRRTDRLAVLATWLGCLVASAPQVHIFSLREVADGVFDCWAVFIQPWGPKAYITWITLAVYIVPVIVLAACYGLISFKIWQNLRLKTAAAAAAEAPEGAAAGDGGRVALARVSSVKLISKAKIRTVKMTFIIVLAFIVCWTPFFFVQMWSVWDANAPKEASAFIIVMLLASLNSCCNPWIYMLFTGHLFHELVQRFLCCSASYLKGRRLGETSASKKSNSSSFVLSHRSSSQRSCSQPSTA

[3] = Protein binding in rat plasma at 200 to 1000 ng/ml measured after 15 mins by UC-LC/MS/MS analysis; type: ADME, cell-free; conditions: read-out: PPB (converted)
Summary of the method: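 Peptide spiked into rat plasma to final 200-1000 ng/mL, incubated 15 min at 37 °C, ultracentrifuged at 773,000 xg for 30 min at 37 °C; middle-layer sample quantified by LC/MS/MS; binding (%) = (Ci − Cm)/Ci × 100; quadruplicate.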

Vasopressin V1a receptor = Vasopressin V1a receptor (Homo sapiens, UniProt P37288); assay: Agonist activity at recombinant human V1a receptor expressed in HEK293 cells up to 1000 nM measured after 5 hrs by luciferase reporter gene assay; type: cell-based; conditions: hek293, 5 h
Chain of Vasopressin V1a receptor (P37288 whole entry): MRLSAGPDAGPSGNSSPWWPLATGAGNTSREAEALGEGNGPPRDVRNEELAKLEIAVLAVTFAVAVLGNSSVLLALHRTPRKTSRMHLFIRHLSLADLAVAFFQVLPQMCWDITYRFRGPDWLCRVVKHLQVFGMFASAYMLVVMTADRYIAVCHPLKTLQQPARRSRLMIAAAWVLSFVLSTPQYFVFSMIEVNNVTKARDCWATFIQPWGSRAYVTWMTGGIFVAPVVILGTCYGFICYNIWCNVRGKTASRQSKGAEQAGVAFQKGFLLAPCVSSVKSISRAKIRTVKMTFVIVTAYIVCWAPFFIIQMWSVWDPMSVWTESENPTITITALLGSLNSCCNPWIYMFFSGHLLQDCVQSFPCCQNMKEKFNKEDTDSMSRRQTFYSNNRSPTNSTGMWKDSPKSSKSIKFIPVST

Rattus norvegicus [4] = assay: Antidiuretic activity in iv dosed rat assessed as suppression of urine output relative to control; type: functional
Rattus norvegicus [5] = assay: Antidiuretic activity in hydrated-euvolemic Sprague-Dawley rat assessed as effective plasma concentration causing half-maximal suppression of urine output administered as iv infusion for 180 mins measured during compound dosing; type: functional, organism-based; conditions: 3 h
Rattus norvegicus [6] = assay: Antidiuretic activity in hydrated-euvolemic Sprague-Dawley rat assessed as suppression of urine output by measuring cumulative urine weight administered as iv infusion for 180 mins measured during compound dosing; type: functional
Rattus norvegicus [7] = assay: Antidiuretic activity in hydrated-euvolemic Sprague-Dawley rat assessed as suppression of urine output by measuring cumulative urine weight at 30 pM administered as iv infusion for 180 mins measured up to 300 mins; type: functional
Rattus norvegicus [8] = assay: Antidiuretic activity in hydrated-euvolemic Sprague-Dawley rat assessed as suppression of urine output at MED administered as iv infusion for 180 mins measured during compound dosing relative to control; type: functional
Rattus norvegicus [9] = assay: Antidiuretic activity in hydrated-euvolemic Sprague-Dawley rat assessed as suppression of urine output at 30 pM administered as iv infusion for 180 mins measured after 5 hrs; type: functional, organism-based
[10] = target: Vasopressin V2 receptor (Rattus norvegicus) (UniProt Q00788); assay: Agonist activity at recombinant rat V2 receptor expressed in HEK293 cells measured after 5 hrs by cAMP response element driven luciferase reporter gene assay relative to control; type: functional, cell-based
Chain of Vasopressin V2 receptor (Rattus norvegicus) (Q00788 whole entry): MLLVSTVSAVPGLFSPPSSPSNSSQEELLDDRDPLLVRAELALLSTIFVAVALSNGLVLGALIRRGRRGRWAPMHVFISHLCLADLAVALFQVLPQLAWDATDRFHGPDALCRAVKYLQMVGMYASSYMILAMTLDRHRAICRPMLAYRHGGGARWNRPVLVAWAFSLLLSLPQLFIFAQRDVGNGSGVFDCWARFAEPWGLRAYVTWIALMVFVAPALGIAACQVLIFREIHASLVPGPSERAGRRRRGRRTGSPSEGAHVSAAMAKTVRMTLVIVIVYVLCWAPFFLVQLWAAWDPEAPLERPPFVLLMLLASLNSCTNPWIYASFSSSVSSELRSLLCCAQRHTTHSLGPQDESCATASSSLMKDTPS

[11] = Non-renal clearance in nephrectomized Sprague-Dawley rat at 0.1 mg/kg, iv administered as cassette dose by LC-MS/MS analysis; type: ADME, organism-based; conditions: in vivo
[12] = Clearance in iv dosed over hydrated human; type: ADME, organism-based; conditions: in vivo
[13] = Clearance in severe renal impairment patent; type: ADME; conditions: human
Vasopressin V2 receptor [14] = target: Vasopressin V2 receptor (Rattus norvegicus, UniProt Q00788); assay: Agonist activity at recombinant rat V2 receptor expressed in HEK293 cells measured after 5 hrs by cAMP response element driven luciferase reporter gene assay; type: functional, cell-based
Chain of Vasopressin V2 receptor (Rattus norvegicus, UniProt Q00788) (Q00788 whole entry): as above

[15] = Elimination half life in Sprague-Dawley rat at 0.1 mg/kg, iv administered as cassette dose by LC-MS/MS analysis; type: ADME, organism-based; conditions: in vivo, read-out: beta t1/2
Rattus norvegicus [16] = assay: Antidiuretic activity in hydrated-euvolemic Sprague-Dawley rat assessed as suppression of urine output at 30 to 100 pM administered as iv infusion for 180 mins measured after 1 hr; type: functional, organism-based
[17] = target: T2, Oxytocin receptor (Homo sapiens) (UniProt P30559); assay: Agonist activity at human OTR stably expressed in CHOK1 cells up to 10000 nM by NFAT-luciferase reporter gene assay; type: cell-based
T2 sequence (whole entry): T1 sequence (P30559 whole entry)

[18] = Half life in iv dosed Sprague-Dawley rat by LC-MS/MS analysis; type: ADME, organism-based; conditions: in vivo
Rattus norvegicus [19] = assay: Antidiuretic activity in hydrated-euvolemic Sprague-Dawley rat assessed as suppression of urine output administered as iv infusion for 180 mins measured during compound dosing; type: functional, organism-based
Rattus norvegicus [20] = assay: Antidiuretic activity in hydrated-euvolemic Sprague-Dawley rat assessed as suppression of urine output by measuring cumulative urine weight at 30 to 100 pM administered as iv infusion for 180 mins measured up to 300 mins; type: functional

| Compound | clearance [1] [mL/min/kg] | pEC50 (Oxytocin receptor) | fraction unbound at […] [3] | Activity (Vasopressin V1a receptor) | CL [11] [%] | further results |
| --- | --- | --- | --- | --- | --- | --- |
| CC(C)[C@@H]1NC(=O)[C@H](Cc2cccs2)NC(=O)[C@H](Cc2ccc(O)cc2)NC(=O)CCCSC[C@@H](C(=O)N2CCC[C@H]2C(=O)N[C@H](CO)CCCNC(=N)N)NC(=O)[C@H](CC(N)=O)NC1=O (Y[2Thi]VNCP-X4; linker N-5 via X1) | 8.1 | 6.64 | 0.85 | Not Active |  | pEC50 (Vasopressin V2 receptor [2]): 10.00 |
| N=C(N)NCCC[C@@H](NC(=O)[C@@H]1CCCN1C(=O)[C@@H]1CSSCCC(=O)N[C@@H](Cc2ccc(O)cc2)C(=O)N[C@@H](Cc2ccccc2)C(=O)N[C@@H](CCC(N)=O)C(=O)N[C@@H](CC(N)=O)C(=O)N1)C(=O)NCC(N)=O [DESMOPRESSIN] |  |  |  |  |  | Activity (Rattus norvegicus [4]): 48%; pEC50 (Rattus norvegicus [5]): 12.49; Activity (Rattus norvegicus [6]): 5.2 g; Activity (Rattus norvegicus [7]): 0.99 g; Activity (Rattus norvegicus [8]): 80%; Activity (Rattus norvegicus [9]): Active; Efficacy [10]: 100% |
| CC(C)[C@@H]1NC(=O)[C@H](Cc2cccs2)NC(=O)[C@H](Cc2ccc(O)cc2)NC(=O)CCSCC[C@@H](C(=O)N2CCC[C@H]2C(=O)N[C@@H](CO)CCCNC(=N)N)NC(=O)[C@H](CC(N)=O)NC1=O (Y[2Thi]VN[hCys]P-X2; linker N-5 via X3) | 6.9 | 6.80 | 0.74 | Not Active |  | pEC50 (Vasopressin V2 receptor [2]): 10.10 |
| CC(C)[C@@H]1NC(=O)[C@H](Cc2cccs2)NC(=O)[C@H](Cc2ccc(Cl)cc2)NC(=O)CCCSC[C@@H](C(=O)N2CCC[C@H]2C(=O)N[C@H](CO)CCCNC(=N)N)NC(=O)[C@H](CC(N)=O)NC1=O ([Phe(4-Cl)][2Thi]VNCP-X4; linker N-5 via X1) | 8.1 | < 5.00 | 0.19 | Not Active |  |  |
| Cc1ccc(C[C@@H]2NC(=O)CCCSC[C@@H](C(=O)N3CCC[C@H]3C(=O)N[C@@H](CO)CCCNC(=N)N)NC(=O)[C@H](CC(N)=O)NC(=O)[C@H](C(C)C)NC(=O)[C@H](Cc3cccs3)NC2=O)cc1 ([Phe(4-Me)][2Thi]VNCP-X2; linker N-5 via X1) | 5.3 | < 5.00 | 0.32 | Not Active | 30 |  |
| NC(=O)CC[C@@H]1NC(=O)[C@H](Cc2ccccc2)NC(=O)[C@H](Cc2ccc(O)cc2)NC(=O)CCSSC[C@@H](C(=O)N2CCC[C@H]2C(=O)N[C@H](CCCN=C(N)N)C(=O)NCC(N)=O)NC(=O)[C@H](CC(N)=O)NC1=O [DESMOPRESSIN] |  |  | 0.59 |  | 11 | clearance [12]: 1.7 mL/min/kg; clearance [13]: 0.69 mL/min/kg; pEC50 (Vasopressin V2 receptor [14]): 10.52 |
| CCN(CC)C(=O)[C@@H](CCCNC(=N)N)NC(=O)[C@@H]1CCCN1C(=O)[C@@H]1CSCCCC(=O)N[C@@H](Cc2ccc(Cl)cc2)C(=O)N[C@@H](Cc2cccs2)C(=O)N[C@@H](C(C)C)C(=O)N[C@@H](CC(N)=O)C(=O)N1 ([Phe(4-Cl)][2Thi]VNCP[dR]-NEt2; linker N-5 via X1) | 42 |  | 0.08 | Not Active | 60 | half-life [15]: 6.4 min; Activity (Rattus norvegicus [16]): inactive; pEC50 (Rattus norvegicus [5]): 12.37; Activity (Rattus norvegicus [6]): 5 g; Activity [17]: inactive; Activity (Rattus norvegicus [8]): 80%; half-life [18]: 12 min; Activity (Rattus norvegicus [19]): Dose-dependent effect; pEC50 (Vasopressin V2 receptor [14]): 10.30; Activity (Rattus norvegicus [20]): 1 g; Efficacy [10]: 91% |
